By IC50 is commonly meant the point on the concentration scale where inhibition reaches its midpoint. As a reminder, the inhibition is the drop in the measured response relative to a control, in per cent. Low values mean little suppression, high ones strong suppression. In general, bioavailability refers to dose-corrected exposure relative to a reference, in per cent. A higher bioavailability goes with good availability. Usually half-life stands for the time in which the quantity being followed falls by half.

The source made the active and inactive calls. The rule behind the calls is not given here.

Data set [1] deals with T1, Prostaglandin D2 receptor 2 (Homo sapiens, UniProt Q9Y5Y4).
T1 sequence (Q9Y5Y4 whole entry): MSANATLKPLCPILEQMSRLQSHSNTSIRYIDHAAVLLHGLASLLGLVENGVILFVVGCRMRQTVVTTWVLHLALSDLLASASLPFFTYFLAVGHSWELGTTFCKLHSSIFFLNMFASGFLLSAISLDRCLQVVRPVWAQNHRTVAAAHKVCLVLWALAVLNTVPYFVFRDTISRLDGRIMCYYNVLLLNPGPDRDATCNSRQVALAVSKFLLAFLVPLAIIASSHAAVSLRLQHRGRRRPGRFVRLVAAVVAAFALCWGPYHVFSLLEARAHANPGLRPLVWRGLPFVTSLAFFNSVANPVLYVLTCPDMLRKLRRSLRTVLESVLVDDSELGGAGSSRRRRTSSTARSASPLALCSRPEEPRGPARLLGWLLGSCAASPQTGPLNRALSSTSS
The data set can be described thus: Displacement of [3H]-PGD2 from human prostanoid DP2 receptor expressed in human 293T cells by liquid scintillation counting in presence of 0.2 % human serum albumin. In kind it is cell-based. The gist of the method: (§1)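 Membranes from 293 cells stably expressing human DP2 were incubated with [³H]-PGD₂ across increasing compound concentrations. Membranes were harvested and washed, and bound radioactivity was counted. The IC50 is the concentration giving 50% inhibition of [³H]-PGD₂ binding. The assay was run without and with 0.2% human serum albumin to gauge protein shift. Mean of at least three experiments.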

Data set [2] concerns the target T1, Prostaglandin D2 receptor 2. Put plainly: Displacement of [3H]-PGD2 from human prostanoid DP2 receptor expressed in human 293T cells by liquid scintillation counting. It counts as cell-based. The gist of the method:
as §1
A general note: Loss of bound radioactivity is the signal in a displacement assay; it reports binding, not function.

For the next data set, the target named is Cytochrome P450 3A4 (Homo sapiens, UniProt P08684). The data set can be described thus: Inhibition of human CYP3A4. In kind it is ADME.
For a further data set, the target named is Cytochrome P450 2C9 (Homo sapiens, UniProt P11712). The data set can be described thus: Inhibition of human CYP2C9. In kind it is ADME.
Another data set has as its target Cytochrome P450 2D6 (Homo sapiens, UniProt P10635). The data set can be described thus: Inhibition of human CYP2D6. It counts as ADME.
In the next data set the target is T2, Thromboxane A2 receptor (Homo sapiens, UniProt P21731).
T2 sequence (P21731 whole entry): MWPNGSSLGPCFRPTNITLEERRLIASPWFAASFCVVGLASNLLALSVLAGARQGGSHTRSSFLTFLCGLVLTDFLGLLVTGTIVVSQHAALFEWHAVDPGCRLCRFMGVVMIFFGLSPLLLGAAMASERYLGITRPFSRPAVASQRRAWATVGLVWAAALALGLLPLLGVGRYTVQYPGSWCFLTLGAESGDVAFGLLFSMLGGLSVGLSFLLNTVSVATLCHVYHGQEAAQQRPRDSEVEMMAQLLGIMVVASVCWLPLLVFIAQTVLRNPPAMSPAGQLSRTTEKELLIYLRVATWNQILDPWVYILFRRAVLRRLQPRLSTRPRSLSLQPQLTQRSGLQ
The data set can be described thus: Displacement of [3H]-SQ-29,548 from human TP receptor expressed in human platelet membranes. In kind it is cell membranes. The gist of the method:
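TP binding was measured with human platelet membranes and ³H-SQ-29,548 as radioligand.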

A further data set concerns the target Prostacyclin receptor (Homo sapiens, UniProt P43119). The data set can be described thus: Displacement of [3H]-iloprost from human prostanoid IP receptor expressed in human 293T cells membranes. In kind it is cell membranes. The gist of the method:
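IP binding was measured with membranes from hIP/293 cells and ³H-iloprost as radioligand.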

For data set [3], the target named is T3, Prostaglandin D2 receptor (Homo sapiens, UniProt Q13258).
T3 sequence (Q13258 whole entry): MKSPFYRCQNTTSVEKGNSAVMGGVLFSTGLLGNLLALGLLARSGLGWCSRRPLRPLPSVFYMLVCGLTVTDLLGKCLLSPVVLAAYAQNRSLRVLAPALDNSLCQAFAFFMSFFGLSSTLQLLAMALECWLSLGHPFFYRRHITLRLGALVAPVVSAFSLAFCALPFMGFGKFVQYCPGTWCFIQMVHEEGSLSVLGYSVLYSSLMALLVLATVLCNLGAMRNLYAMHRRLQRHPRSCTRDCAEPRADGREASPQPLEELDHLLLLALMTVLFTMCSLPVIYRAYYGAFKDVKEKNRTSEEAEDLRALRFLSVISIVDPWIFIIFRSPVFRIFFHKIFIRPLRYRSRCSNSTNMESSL
The data set can be described thus: Displacement of [3H]-PGD2 from human DP1 receptor expressed in human platelet membranes. It counts as cell membranes.

For the next data set, the target named is hERG (KCNH2) (Homo sapiens, UniProt Q12809). The data set can be described thus: Inhibition of human ERG at 10 uM by patch clamp assay. The gist of the method:
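hERG inhibition was measured by patch clamp, performed by an external contract laboratory.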
(In general: Patch clamp records ionic current or voltage across a cell membrane.)

A further data set deals with Mus musculus. Put plainly: Antiallergic effect in ovalbumin-sensitized BALB/c mouse allergic rhinitis model assessed as reduction in sneezing symptoms at 10 mg/kg, po administered 1 hr prior to OVA challenge on days 31 and 32 measured for 8 mins immediately after OVA challenge on day 32. Also noted: dose 10 mg/kg. In kind it is functional, organism-based. The gist of the method:
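Female BALB/c mice sensitized with intraperitoneal OVA (10 µg in Alum) on days 0 and 7, then given nasal OVA challenge. Compound or water vehicle was dosed orally 1 h before challenge on days 31 and 32 only. Sneezing was counted over an 8 min session immediately after the day 32 challenge. n = 4–10 mice per group, means ± SEM, Dunnett's test after ANOVA versus vehicle.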

A short description of data set [4]: Oral bioavailability in rat at 10 mg/kg. To be noted: in vivo.
Data set [5] can be described thus: Oral bioavailability in dog at 5 mg/kg. It counts as ADME, organism-based, Canis lupus familiaris. To be noted: in vivo. The gist of the method:
(§2)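 Dog dosing used the sodium salt, given IV at 2 mpk in saline and PO at 5 mpk in 0.5% Methocel.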

Data set [6] can be described thus: Half life in dog at 2 mg/kg, iv and 5 mg/kg, po. It counts as ADME, organism-based, Canis lupus familiaris. The conditions noted are these: in vivo. The gist of the method:
as §2

A short description of data set [7]: Half life in rat at 2 mg/kg, iv. It counts as ADME, organism-based. Set-up: dose 2 mg/kg, route intravenous. The conditions noted are these: in vivo. The gist of the method:
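Rat dosing used the sodium salt, given IV at 2 mpk in water.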

Chain of Cytochrome P450 2C9 (P11712 whole entry): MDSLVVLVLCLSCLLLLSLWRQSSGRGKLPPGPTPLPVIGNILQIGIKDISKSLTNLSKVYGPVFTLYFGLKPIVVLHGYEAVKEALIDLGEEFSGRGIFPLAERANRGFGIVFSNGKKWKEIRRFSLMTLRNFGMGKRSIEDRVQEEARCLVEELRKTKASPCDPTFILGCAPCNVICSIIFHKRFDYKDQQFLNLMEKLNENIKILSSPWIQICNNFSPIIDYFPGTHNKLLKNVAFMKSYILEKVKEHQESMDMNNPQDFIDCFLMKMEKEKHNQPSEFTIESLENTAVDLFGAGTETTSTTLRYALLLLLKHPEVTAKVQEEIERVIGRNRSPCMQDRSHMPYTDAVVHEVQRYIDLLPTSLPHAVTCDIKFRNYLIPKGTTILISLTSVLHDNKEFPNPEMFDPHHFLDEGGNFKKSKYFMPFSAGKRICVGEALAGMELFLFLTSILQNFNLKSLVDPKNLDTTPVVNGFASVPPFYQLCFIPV
Chain of Cytochrome P450 3A4 (P08684 whole entry): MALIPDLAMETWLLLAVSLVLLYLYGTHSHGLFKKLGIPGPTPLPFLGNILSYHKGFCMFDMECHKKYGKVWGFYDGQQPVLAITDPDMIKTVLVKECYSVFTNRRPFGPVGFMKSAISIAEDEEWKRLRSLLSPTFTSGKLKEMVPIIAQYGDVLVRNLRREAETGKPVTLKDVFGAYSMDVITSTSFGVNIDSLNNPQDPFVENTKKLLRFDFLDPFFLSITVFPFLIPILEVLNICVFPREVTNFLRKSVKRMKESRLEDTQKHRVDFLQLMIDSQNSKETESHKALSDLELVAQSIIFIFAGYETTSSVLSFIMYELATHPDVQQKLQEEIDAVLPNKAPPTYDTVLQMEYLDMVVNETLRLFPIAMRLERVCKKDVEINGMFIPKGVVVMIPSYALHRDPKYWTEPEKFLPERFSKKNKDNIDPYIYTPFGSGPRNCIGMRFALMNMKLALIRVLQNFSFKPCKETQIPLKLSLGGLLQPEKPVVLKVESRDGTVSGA
Chain of hERG (KCNH2) (Q12809 whole entry): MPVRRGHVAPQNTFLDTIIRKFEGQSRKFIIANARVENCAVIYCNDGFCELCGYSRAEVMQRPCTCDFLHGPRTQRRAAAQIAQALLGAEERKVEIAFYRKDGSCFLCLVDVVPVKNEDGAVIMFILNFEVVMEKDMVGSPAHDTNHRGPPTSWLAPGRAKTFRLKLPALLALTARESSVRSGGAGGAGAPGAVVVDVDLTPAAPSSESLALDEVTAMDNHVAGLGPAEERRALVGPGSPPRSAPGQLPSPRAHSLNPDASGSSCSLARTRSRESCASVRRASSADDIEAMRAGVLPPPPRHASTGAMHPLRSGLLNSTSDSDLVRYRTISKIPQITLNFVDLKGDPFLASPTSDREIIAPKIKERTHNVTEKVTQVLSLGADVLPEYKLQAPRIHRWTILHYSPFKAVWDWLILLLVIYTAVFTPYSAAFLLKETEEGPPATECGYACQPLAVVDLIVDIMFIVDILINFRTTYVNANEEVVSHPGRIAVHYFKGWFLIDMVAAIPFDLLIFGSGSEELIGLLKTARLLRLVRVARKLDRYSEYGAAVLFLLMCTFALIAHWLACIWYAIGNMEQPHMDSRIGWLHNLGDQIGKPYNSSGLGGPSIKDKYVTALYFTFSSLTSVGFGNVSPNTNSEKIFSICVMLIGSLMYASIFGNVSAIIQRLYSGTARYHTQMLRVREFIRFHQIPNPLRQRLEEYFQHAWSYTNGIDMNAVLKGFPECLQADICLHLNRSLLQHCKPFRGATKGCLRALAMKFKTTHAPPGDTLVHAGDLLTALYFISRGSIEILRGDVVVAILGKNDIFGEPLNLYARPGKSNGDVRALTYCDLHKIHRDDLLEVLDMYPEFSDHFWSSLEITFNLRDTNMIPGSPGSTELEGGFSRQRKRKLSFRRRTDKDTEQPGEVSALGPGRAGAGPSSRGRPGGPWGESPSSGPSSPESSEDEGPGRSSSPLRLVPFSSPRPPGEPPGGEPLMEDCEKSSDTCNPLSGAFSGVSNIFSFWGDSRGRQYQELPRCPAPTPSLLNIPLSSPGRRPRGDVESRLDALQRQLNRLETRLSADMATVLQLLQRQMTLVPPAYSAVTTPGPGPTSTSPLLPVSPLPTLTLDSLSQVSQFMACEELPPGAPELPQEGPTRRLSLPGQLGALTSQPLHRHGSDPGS
Chain of Cytochrome P450 2D6 (P10635 whole entry): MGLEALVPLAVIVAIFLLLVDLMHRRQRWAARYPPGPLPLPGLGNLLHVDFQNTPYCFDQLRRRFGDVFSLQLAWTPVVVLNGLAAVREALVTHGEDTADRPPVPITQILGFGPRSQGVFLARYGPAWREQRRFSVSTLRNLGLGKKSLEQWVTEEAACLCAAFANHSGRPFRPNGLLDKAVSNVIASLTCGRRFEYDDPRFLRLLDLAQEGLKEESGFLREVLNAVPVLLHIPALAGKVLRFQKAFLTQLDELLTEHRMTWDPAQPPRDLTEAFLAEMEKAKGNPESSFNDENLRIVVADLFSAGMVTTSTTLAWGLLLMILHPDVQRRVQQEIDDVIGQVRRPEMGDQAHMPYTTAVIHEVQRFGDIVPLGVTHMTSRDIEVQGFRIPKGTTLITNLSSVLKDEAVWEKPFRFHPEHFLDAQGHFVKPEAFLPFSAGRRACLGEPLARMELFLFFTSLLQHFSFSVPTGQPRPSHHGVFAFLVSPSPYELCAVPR
Chain of Prostacyclin receptor (P43119 whole entry): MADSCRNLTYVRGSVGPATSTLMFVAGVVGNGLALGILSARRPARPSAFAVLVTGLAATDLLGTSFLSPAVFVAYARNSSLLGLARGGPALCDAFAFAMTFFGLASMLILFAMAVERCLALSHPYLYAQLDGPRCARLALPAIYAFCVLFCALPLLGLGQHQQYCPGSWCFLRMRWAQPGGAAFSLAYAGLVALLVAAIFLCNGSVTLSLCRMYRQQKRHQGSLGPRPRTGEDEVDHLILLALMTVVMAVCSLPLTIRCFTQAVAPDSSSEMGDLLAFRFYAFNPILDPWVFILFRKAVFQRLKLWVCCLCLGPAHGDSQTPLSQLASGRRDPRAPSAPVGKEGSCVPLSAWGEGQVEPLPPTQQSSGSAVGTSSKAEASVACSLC

As for `CCN(Cc1cc(C(F)(F)F)ccc1-c1cc(CC(=O)O)ccc1OC)C(=O)OCc1ccccc1Cl`, the IC50 was 0.011 µM in data set [1] and 0.003 µM in data set [2].
With `COc1ccc(CC(=O)O)cc1-c1ccc(C(F)(F)F)cc1CNCCc1ccccc1`, the IC50 turned out to be 11 µM in data set [1] and 3.4 µM in data set [2].
`C[C@H]1[C@@H](c2ccccc2)OC(=O)N1Cc1cc(C(F)(F)F)ccc1-c1cccc(CC(=O)O)c1`: the IC50 in data set [1] was 3 µM; in data set [2] it was 0.34 µM.
Take `C[C@H]1[C@@H](c2ccccc2)OC(=O)N1Cc1cc(C(F)(F)F)ccc1-c1cccc(C(=O)O)c1`: the IC50 was found to be 91 µM in data set [1] and 27 µM in data set [2].
As to `C[C@H]1[C@@H](c2ccccc2)OC(=O)N1Cc1cc(C(F)(F)F)ccc1-c1ccccc1CCC(=O)O`, the IC50 in data set [1] is 38 µM; in [2], 11 µM.
Consider `CCN(Cc1cc(C(F)(F)F)ccc1-c1cc(CC(=O)O)ccc1OC)C(=O)OCc1ccc(Cl)cc1`, for which the IC50 on Cytochrome P450 3A4 is 21 µM; in data set [1], 0.007 µM; against Cytochrome P450 2C9, 18 µM; against Cytochrome P450 2D6 it was more than 30 µM; on Thromboxane A2 receptor, 11.3 µM; on Prostacyclin receptor it was 33 µM. For the same compound, the IC50 in data set [2] amounted to 0.003 µM; in data set [3], 4 µM. On hERG (KCNH2), this compound displayed an inhibition at 10 µM of 22%.
For the compound `COc1ccc(CC(=O)O)cc1-c1ccc(C(F)(F)F)cc1CN(C(=O)OCc1ccccc1)C1CCCC1`, the results for the IC50 in [1] and in [2] were 0.053 µM and 0.011 µM, respectively.
With `CCN(Cc1cc(C(F)(F)F)ccc1-c1cc(CC(=O)O)ccc1OC)C(=O)OCc1ccccc1`, the result in the data set with Mus musculus was Active. The IC50 against Cytochrome P450 3A4 was 18 µM; on Cytochrome P450 2C9, 18 µM; on Cytochrome P450 2D6, more than 30 µM; on Thromboxane A2 receptor, 23 µM; at Prostacyclin receptor, 56.2 µM; in data set [3] it was 4 µM. Also, the bioavailability in data set [4] came out at 77%; in data set [5] it was 89%. Moreover, the half-life in [6] was 7.4 h; in data set [7] it was 8.7 h.
For `COC(=O)N(Cc1ccccc1)Cc1cc(C(F)(F)F)ccc1-c1cc(CC(=O)O)ccc1OC`, the IC50 was more than 30 µM at Cytochrome P450 3A4; 0.031 µM in data set [1]; more than 30 µM against Cytochrome P450 2C9; more than 30 µM on Cytochrome P450 2D6; 62.4 µM at Thromboxane A2 receptor; 0.008 µM in data set [2]. This compound also displayed an IC50 in [3] of 12.6 µM. Further, the inhibition at 10 µM on hERG (KCNH2) came out at 1.2%.
Turning to `C[C@H]1[C@@H](c2ccccc2)OC(=O)N1Cc1cc(C(F)(F)F)ccc1-c1cccc(CCC(=O)O)c1`, the IC50 worked out at 75 µM in [1] and 9.8 µM in data set [2].
Taken in the same sequence, the figures for `C[C@H]1[C@@H](c2ccccc2)OC(=O)N1Cc1cc(C(F)(F)F)ccc1-c1ccccc1CC(=O)O` were 62 µM and 41 µM.
The matching figures for `COc1ccc(CC(=O)O)cc1-c1ccccc1CN1C(=O)O[C@H](c2ccccc2)[C@@H]1C`: 2 µM and 0.88 µM.
Take `COc1ccc(CC(=O)O)cc1-c1ccc(C(F)(F)F)cc1CN(C)C(=O)OCc1ccccc1`: the IC50 in data set [1] stood at 0.018 µM; in [2] it was 0.004 µM.
`COc1ccc(-c2cc(CC(=O)O)ccc2OC)c(CN2C(=O)O[C@H](c3ccccc3)[C@@H]2C)c1`: the IC50 in [1] was determined as 6.1 µM; in data set [2] it was 1.3 µM.
The matching figures for `COc1ccc(CC(=O)O)cc1-c1ccc(F)cc1CN1C(=O)O[C@H](c2ccccc2)[C@@H]1C`: 1.3 µM and 0.36 µM.
On to `CCN(Cc1cc(C(F)(F)F)ccc1-c1cc(CC(=O)O)ccc1OC)C(=O)OC`, for which the IC50 is more than 30 µM against Cytochrome P450 3A4; 0.016 µM in [1]; more than 30 µM against Cytochrome P450 2C9; more than 30 µM against Cytochrome P450 2D6; 67.4 µM on Thromboxane A2 receptor; 0.009 µM in data set [2]. This compound also had an IC50 in data set [3] of 36.4 µM. Also, the inhibition at 10 µM against hERG (KCNH2) stood at 5.9%.
Turning to `CCN(Cc1cc(C(F)(F)F)ccc1-c1cc(CC(=O)O)ccc1OC)C(=O)OCc1cc(F)cc(F)c1`, the IC50 in data set [1] turned out to be 0.011 µM; in data set [2] it was 0.003 µM.
`COC(=O)N(CCc1ccccc1)Cc1cc(C(F)(F)F)ccc1-c1cc(CC(=O)O)ccc1OC`: the values for the IC50 in data set [1] and in [2] were 0.062 µM and 0.024 µM, respectively.
Regarding `CCN(Cc1cc(C(F)(F)F)ccc1-c1cc(CC(=O)O)ccc1OC)C(=O)OCc1cccc(Cl)c1`, the figures for the IC50 in [1] and in data set [2] were 0.01 µM and 0.002 µM, respectively.
Turning to `C[C@H]1[C@@H](c2ccccc2)OC(=O)N1Cc1cc(F)ccc1-c1ccc(CC(=O)O)cc1`, the IC50 in data set [1] is 1.8 µM; in data set [2], 0.36 µM.
On to `COc1ccc(CC(=O)O)cc1-c1ccc(C(F)(F)F)cc1CN1C(=O)O[C@H](c2ccccc2)[C@@H]1C`, for which the IC50 is more than 30 µM on Cytochrome P450 3A4; 4.5 µM in [1]; more than 30 µM at Cytochrome P450 2C9; more than 30 µM on Cytochrome P450 2D6; 63.7 µM at Thromboxane A2 receptor; 0.18 µM in data set [2]. In data set [3], this compound returned an IC50 of 31.3 µM.
With `COc1ccc(CC(=O)O)cc1-c1ccc(C(F)(F)F)cc1CNC(=O)OCc1ccccc1`, the IC50 in data set [1] worked out at 0.238 µM; in [2], 0.045 µM.

The values above are taken from ChEMBL document CHEMBL1914441, “Discovery and optimization of a biphenylacetic acid series of prostaglandin D2 receptor DP2 antagonists with efficacy in a murine model of allergic rhinitis” (Bioorg Med Chem Lett, 2011).
